Calls of active or inactive are those of the source.
What was measured:
[1] = target: TGF-beta receptor type-2 (Homo sapiens) (UniProt P37173); test: Binding affinity to TGFBR2 assessed as change in thermal denaturation at 10 uM by thermal stability shift assay
Procedure, shortened: (§1)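 Each compound was screened across a kinase panel by thermal stability shift assay. The read-out was the shift in protein melting temperature (ΔTm, in °C) relative to the unliganded kinase. A ΔTm of 4.0 °C served as the hit cutoff.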

[2] = target: T1, Serine/threonine-protein kinase PLK4 (Homo sapiens) (UniProt O00444); test: Binding affinity to PLK4 assessed as change in thermal denaturation at 10 uM by thermal stability shift assay; procedure, shortened: as §1
T1 sequence (whole entry): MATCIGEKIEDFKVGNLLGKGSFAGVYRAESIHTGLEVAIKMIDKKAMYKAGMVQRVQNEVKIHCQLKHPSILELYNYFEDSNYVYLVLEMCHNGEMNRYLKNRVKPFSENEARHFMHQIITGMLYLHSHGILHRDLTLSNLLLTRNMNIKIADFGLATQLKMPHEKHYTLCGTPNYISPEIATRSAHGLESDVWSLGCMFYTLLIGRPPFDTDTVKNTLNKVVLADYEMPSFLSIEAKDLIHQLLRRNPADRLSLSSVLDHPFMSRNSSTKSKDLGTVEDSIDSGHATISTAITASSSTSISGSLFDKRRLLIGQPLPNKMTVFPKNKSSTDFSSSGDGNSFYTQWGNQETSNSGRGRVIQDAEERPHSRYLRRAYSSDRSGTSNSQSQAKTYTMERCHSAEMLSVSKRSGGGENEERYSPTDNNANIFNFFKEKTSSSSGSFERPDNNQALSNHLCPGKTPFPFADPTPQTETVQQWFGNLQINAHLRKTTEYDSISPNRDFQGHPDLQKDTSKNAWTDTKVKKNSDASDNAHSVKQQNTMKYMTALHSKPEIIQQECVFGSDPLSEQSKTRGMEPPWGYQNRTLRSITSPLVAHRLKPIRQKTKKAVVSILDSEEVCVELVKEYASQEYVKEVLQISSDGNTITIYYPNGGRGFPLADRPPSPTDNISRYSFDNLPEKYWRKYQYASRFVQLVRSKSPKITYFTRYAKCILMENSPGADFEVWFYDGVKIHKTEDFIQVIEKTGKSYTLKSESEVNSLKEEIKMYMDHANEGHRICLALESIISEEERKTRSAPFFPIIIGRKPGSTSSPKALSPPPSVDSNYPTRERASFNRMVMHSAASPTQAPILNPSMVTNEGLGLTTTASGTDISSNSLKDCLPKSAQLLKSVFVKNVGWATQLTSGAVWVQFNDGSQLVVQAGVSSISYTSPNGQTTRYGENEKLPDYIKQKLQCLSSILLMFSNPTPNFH

[3] = target: T2, Serine/threonine-protein kinase haspin (Homo sapiens) (UniProt Q8TF76); test: Binding affinity to Haspin assessed as change in thermal denaturation at 10 uM by thermal stability shift assay; procedure, shortened: as §1
T2 sequence (whole entry): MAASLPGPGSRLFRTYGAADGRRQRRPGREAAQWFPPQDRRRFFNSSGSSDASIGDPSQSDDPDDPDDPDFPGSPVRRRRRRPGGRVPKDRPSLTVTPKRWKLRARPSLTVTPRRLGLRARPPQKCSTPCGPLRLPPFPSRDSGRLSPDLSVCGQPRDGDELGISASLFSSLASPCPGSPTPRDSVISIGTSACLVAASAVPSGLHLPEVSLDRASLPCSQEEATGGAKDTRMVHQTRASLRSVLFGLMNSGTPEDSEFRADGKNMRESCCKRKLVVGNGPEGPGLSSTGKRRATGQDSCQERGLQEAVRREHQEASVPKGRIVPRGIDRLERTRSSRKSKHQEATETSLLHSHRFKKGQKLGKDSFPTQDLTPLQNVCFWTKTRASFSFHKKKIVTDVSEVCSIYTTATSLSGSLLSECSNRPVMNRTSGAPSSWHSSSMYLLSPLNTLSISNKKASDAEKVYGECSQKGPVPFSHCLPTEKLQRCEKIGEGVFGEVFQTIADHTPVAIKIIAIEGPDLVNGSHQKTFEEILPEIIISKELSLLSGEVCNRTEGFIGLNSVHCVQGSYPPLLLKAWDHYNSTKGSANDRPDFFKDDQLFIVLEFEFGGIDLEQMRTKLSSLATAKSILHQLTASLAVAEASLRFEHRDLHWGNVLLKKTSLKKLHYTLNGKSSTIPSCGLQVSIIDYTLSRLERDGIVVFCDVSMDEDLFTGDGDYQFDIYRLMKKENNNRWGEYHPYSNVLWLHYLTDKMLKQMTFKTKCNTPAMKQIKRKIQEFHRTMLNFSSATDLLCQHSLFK

[4] = target: Mast/stem cell growth factor receptor Kit (Homo sapiens) (UniProt P10721); test: Inhibition of cKIT using ATP as substrate
[5] = target: Receptor-type tyrosine-protein kinase FLT3 (Homo sapiens) (UniProt P36888); test: Inhibition of FLT3 using ATP as substrate
Chain of Receptor-type tyrosine-protein kinase FLT3 (Homo sapiens) (P36888 whole entry): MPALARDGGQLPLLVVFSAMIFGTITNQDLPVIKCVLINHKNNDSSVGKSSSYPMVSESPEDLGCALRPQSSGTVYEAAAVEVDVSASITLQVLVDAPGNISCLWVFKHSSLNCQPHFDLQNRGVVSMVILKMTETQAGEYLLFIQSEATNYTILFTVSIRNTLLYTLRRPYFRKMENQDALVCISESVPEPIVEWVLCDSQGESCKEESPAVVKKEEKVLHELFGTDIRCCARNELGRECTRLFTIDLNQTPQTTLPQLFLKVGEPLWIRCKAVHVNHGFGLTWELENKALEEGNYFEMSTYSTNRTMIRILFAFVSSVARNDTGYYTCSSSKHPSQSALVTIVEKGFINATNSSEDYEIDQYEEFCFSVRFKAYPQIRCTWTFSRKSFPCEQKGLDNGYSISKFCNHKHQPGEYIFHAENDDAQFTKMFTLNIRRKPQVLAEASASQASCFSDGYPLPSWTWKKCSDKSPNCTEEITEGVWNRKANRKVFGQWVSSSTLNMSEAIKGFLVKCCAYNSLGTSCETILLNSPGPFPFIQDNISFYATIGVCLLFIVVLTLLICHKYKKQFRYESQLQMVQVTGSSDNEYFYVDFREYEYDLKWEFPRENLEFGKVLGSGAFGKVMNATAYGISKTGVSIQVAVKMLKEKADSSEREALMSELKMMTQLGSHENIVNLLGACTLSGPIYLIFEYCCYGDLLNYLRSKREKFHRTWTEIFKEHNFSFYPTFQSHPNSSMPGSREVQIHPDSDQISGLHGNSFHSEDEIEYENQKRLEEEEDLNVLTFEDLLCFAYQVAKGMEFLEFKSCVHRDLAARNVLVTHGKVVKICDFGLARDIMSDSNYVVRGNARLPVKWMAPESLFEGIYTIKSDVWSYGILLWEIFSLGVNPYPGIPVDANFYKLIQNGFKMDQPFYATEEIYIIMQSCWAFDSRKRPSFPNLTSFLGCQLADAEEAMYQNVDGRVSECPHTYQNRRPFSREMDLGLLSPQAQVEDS

[6] = target: Phosphatidylinositol 4-kinase beta (Homo sapiens, UniProt Q9UBF8); test: Inhibition of PI4Kbeta using ATP as substrate
Chain of Phosphatidylinositol 4-kinase beta (Q9UBF8 whole entry, canonical isoform): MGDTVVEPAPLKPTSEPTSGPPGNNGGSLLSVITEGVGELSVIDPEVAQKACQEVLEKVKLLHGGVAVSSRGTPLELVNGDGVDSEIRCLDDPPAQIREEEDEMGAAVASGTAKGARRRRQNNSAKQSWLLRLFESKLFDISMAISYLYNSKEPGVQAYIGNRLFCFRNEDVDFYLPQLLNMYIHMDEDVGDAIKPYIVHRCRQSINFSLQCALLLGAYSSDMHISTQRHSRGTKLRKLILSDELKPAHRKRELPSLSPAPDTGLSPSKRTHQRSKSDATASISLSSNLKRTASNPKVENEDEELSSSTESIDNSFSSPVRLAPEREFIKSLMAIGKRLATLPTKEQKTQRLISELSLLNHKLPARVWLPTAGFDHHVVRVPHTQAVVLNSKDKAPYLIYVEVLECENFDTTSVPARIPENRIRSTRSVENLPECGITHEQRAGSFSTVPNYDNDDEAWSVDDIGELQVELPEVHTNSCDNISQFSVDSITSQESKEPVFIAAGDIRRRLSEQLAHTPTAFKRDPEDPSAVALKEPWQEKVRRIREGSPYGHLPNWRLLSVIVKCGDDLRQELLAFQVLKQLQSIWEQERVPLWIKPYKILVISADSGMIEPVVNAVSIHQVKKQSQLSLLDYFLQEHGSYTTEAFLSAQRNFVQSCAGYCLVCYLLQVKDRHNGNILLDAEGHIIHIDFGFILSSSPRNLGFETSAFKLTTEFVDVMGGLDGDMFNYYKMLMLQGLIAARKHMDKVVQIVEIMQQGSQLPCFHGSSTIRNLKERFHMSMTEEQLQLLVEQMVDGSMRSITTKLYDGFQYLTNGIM

[7] = target: Phosphatidylinositol 4,5-bisphosphate 3-kinase catalytic subunit alpha isoform (Homo sapiens, UniProt P42336); test: Inhibition of PI3Kalpha using ATP as substrate
[8] = target: Protein kinase C alpha type (Homo sapiens, UniProt P17252); test: Inhibition of PKCalpha using ATP as substrate
[9] = target: Rho-associated protein kinase 2 (Homo sapiens, UniProt O75116); test: Inhibition of ROCK2 using ATP as substrate
Chain of Rho-associated protein kinase 2 (O75116 whole entry): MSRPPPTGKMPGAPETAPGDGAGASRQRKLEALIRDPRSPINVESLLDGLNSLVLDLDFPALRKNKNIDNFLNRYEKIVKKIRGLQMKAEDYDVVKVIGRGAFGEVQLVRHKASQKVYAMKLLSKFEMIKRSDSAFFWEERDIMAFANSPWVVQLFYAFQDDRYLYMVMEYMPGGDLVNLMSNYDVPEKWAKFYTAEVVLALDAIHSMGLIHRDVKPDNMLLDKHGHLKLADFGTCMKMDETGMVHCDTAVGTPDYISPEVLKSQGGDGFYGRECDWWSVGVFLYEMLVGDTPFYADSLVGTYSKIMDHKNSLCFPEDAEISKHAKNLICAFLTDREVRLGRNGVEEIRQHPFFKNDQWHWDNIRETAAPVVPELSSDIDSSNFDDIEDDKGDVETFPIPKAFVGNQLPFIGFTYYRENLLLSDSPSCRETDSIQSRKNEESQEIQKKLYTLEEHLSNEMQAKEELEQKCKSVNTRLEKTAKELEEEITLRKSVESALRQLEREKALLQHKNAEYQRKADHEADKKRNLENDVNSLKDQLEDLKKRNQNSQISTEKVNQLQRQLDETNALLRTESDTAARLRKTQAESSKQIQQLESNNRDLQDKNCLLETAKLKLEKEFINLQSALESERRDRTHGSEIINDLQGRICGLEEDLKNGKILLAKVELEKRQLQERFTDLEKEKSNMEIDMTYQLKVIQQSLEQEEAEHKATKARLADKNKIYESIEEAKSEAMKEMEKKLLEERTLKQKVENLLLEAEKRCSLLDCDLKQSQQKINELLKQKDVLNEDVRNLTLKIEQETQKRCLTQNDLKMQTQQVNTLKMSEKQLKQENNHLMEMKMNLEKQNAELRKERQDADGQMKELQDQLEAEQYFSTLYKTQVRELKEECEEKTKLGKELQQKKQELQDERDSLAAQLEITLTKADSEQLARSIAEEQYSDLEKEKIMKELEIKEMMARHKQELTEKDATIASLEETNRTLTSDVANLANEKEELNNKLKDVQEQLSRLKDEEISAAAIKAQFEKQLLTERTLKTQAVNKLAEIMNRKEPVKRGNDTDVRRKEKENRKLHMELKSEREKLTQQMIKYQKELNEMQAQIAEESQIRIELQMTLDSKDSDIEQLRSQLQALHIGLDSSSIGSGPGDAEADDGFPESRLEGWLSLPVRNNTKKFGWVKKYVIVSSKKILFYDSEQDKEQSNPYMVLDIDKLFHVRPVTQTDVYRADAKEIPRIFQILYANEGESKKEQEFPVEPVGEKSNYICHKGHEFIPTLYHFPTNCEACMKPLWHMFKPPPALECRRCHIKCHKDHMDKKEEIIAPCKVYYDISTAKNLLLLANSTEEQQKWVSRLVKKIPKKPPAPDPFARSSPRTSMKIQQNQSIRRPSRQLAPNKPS

[10] = target: Serine/threonine-protein kinase pim-1 (Homo sapiens, UniProt P11309); test: Inhibition of PIM1 using ATP as substrate
[11] = Growth inhibition of human RS4:11 cells after 48 hrs by WST-1 assay; format: functional, cell-based; conditions: RS4-11, 48 h
Procedure, shortened: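 Compound (0–10 μM) added to the culture medium and incubated 48 h. Proliferation and viability read by WST-1 reagent. Survival expressed as percentage of control cultures and IC50 derived by curve fitting.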

[12] = target: Vascular endothelial growth factor receptor 2 (Homo sapiens, UniProt P35968); test: Inhibition of KDR using ATP as substrate
Chain of Vascular endothelial growth factor receptor 2 (P35968 whole entry): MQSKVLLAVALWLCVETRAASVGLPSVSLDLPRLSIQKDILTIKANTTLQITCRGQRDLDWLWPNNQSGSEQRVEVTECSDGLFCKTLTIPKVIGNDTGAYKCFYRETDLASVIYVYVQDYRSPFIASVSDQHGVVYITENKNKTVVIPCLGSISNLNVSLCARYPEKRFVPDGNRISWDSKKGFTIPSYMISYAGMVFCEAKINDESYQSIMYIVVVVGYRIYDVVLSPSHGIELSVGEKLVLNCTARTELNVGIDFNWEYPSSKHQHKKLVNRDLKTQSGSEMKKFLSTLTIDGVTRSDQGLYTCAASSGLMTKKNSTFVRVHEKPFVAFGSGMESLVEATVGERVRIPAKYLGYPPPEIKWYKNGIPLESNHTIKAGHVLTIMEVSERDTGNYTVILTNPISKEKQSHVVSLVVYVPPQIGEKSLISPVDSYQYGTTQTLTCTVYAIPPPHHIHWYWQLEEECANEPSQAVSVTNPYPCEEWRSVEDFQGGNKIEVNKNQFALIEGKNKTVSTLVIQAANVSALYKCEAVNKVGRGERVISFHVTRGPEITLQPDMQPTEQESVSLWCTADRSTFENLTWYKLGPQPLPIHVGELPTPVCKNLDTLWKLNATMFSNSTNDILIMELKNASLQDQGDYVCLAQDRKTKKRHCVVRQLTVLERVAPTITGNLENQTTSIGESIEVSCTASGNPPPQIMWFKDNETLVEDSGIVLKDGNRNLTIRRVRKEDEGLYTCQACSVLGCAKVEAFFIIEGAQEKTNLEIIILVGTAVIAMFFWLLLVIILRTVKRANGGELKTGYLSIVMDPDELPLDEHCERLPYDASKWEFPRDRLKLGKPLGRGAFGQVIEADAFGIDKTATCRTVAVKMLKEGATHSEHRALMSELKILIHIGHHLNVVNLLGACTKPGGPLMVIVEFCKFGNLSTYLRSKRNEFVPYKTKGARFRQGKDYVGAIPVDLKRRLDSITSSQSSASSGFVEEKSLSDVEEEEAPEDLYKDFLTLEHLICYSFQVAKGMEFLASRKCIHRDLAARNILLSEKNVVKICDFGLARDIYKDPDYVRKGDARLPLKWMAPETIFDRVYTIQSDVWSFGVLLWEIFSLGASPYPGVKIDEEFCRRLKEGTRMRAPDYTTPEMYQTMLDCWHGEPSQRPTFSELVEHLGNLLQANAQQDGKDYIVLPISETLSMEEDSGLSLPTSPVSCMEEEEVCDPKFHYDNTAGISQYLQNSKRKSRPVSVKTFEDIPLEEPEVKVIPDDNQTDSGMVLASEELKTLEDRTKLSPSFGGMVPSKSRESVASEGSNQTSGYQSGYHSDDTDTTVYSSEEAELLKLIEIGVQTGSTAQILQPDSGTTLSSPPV

[13] = Inhibition of PKA using ATP as substrate
[14] = target: Protein kinase C theta type (Homo sapiens, UniProt Q04759); test: Inhibition of PKCtheta using ATP as substrate
[15] = target: Phosphatidylinositol 4,5-bisphosphate 3-kinase catalytic subunit gamma isoform (Homo sapiens, UniProt P48736); test: Inhibition of PI3Kgamma using ATP as substrate
[16] = target: Serine/threonine-protein kinase pim-3 (Homo sapiens, UniProt Q86V86); test: Inhibition of PIM3 using ATP as substrate
[17] = target: Proto-oncogene tyrosine-protein kinase receptor Ret (Homo sapiens, UniProt P07949); test: Inhibition of RET using ATP as substrate

Chain of TGF-beta receptor type-2 (Homo sapiens) (P37173 whole entry): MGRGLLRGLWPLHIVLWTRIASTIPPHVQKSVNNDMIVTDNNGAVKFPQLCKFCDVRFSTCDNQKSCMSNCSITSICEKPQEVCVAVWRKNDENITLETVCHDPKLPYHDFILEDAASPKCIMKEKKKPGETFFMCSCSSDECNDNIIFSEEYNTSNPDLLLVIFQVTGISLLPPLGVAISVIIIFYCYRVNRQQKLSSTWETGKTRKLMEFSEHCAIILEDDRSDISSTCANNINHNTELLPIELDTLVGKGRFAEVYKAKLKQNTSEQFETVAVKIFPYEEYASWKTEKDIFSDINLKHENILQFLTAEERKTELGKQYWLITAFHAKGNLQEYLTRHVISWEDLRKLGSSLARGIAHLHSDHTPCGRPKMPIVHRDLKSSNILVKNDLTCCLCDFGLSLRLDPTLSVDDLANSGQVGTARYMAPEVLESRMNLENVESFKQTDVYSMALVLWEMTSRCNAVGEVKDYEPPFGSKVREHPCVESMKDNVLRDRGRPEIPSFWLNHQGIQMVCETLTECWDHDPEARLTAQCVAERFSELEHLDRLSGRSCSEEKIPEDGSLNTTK

Cn1c2c(Cl)c(Cl)ccc2c2cc(N)[nH]c(=O)c21 gave a ΔTm [1] of 7.9 °C, a ΔTm [2] of 2 °C and a ΔTm [3] of 2.7 °C.
In the case of CC(=O)NCC1c2c(n(C)c3c(Cl)c(Cl)ccc23)C(=O)NC1(C)C (racemic), the ΔTm [1] is reported as 1.5 °C, the ΔTm [2] is reported as 1 °C and the ΔTm [3] is reported as 0.3 °C.
With CCN1CCC2(CC1)NC(=O)c1c(c3ccc(Cl)c(Cl)c3n1C)C2C#N (racemic) the ΔTm [1] was 0.3 °C, the ΔTm [2] was 3.2 °C and the ΔTm [3] was 2.6 °C.
For Cn1c2c(c3ccc(Cl)c(Cl)c31)C(C#N)C1(CCN(C(=O)OC(C)(C)C)CC1)NC2=O (racemic), the ΔTm [2] was 0.1 °C and the ΔTm [3] was 0.3 °C.
In the case of CN1CCC2(CC1)NC(=O)c1c(c3ccc(Cl)c(Cl)c3n1C)C2C#N (racemic), the ΔTm [1] is reported as 1.1 °C, the inhibition [4] is reported as “inactive” and the ΔTm [2] is reported as 3.3 °C. The ΔTm [3] was 3.4 °C and the inhibition [5] was “inactive”.
For CCC1(CC)NC(=O)c2c(c3ccc(Cl)c(Cl)c3n2C)C1C#N (centres undefined), the ΔTm [1] was 5 °C, the ΔTm [2] was 4.6 °C and the ΔTm [3] was 0.4 °C.
Molecule Cn1c2c(Cl)c(Cl)ccc2c2cc[nH]c(=O)c21 has a ΔTm [1] of 10.1 °C, a ΔTm [2] of 1.7 °C and a ΔTm [3] of 3.4 °C.
With N#CC1c2c([nH]c3c(Cl)c(Cl)ccc23)C(=O)NC12CCCCC2 (racemic) the ΔTm [2] was 1.3 °C and the ΔTm [3] was 0 °C.
For Cn1c2c(c3ccc(Cl)c(Cl)c31)C(C#N)C1(CCOCC1)NC2=O (centres undefined), the ΔTm [1] was 2.6 °C, the ΔTm [2] was 2.7 °C and the ΔTm [3] was 1.1 °C.
With Cn1c2c(c3ccc(Cl)c(Cl)c31)C(C#N)C1(CCCC1)NC2=O (centres undefined) the ΔTm [1] was 2.2 °C, the ΔTm [2] was 2.5 °C and the ΔTm [3] was 0.1 °C.
CC1(C)NC(=O)c2[nH]c3c(Cl)c(Cl)ccc3c2C1C#N (centres undefined) showed a ΔTm [1] of 6.8 °C, a ΔTm [2] of 1.7 °C and a ΔTm [3] of 0.3 °C.
Cn1c2c(c3ccccc31)C(C#N)C(C)(C)NC2=O (centres undefined) showed a ΔTm [1] of 2.9 °C, a ΔTm [2] of 0.9 °C and a ΔTm [3] of 1.7 °C.
For Cn1c2c(Cl)c(Cl)ccc2c2cn[nH]c(=O)c21, the ΔTm [1] was 10.4 °C, the ΔTm [2] was 1.5 °C and the ΔTm [3] was 3.2 °C.
Work on Cn1c2c(c3ccc(Cl)c(Cl)c31)C(C#N)C(C)(C)NC2=O (centres undefined) yielded a ΔTm [1] of 8.1 °C, a ΔTm [2] of 5.1 °C and a ΔTm [3] of 0.9 °C.
Cn1c2c(c3ccc(Cl)c(Cl)c31)C(CN)C(C)(C)NC2=O (racemic) gave a ΔTm [1] of 3 °C, a ΔTm [2] of 2.7 °C and a ΔTm [3] of 1.8 °C.
With Cn1c2c(c3ccc(Cl)c(Cl)c31)C(C#N)C1(CCNCC1)NC2=O (racemic) the IC50 [6] was 2500 nM, the IC50 [7] was greater than 9100 nM and the IC50 [8] was 2200 nM. It also gave an IC50 [9] of 220 nM, an IC50 [10] of 60 nM and an IC50 [11] of 3570 nM. For the same molecule, the IC50 [12] was 7200 nM, the ΔTm [2] was 6.8 °C and the ΔTm [3] was 5.6 °C. For the same molecule, the IC50 [13] was 77 nM, the IC50 [14] was 1400 nM and the IC50 [15] was 3100 nM. It also gave an IC50 [16] of 90 nM and an IC50 [17] of 7700 nM.
